# Experimental data as given in ChEMBL document CHEMBL4364238, “Discovery of BNC375, a Potent, Selective, and Orally Available Type I Positive Allosteric Modulator of α7 nAChRs” (ACS Med Chem Lett, 2019).
# The source made the active and inactive calls. No cut-off for these calls is given here.
# Assays:
# Mus musculus = test: Reversal of scopolamine-induced memory impairment in mouse assessed as spontaneous alteration at 3 to 30 mg/kg, po administered with compond and scopolamine at 60 mins and 30 mins respectively prior to test by T-maze test; format: functional, organism-based
# Procedure, shortened: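 Mouse T-maze continuous alternation task; reversal of scopolamine-induced loss of spontaneous alternation after ip or oral doses of 3 and 30 mg/kg; significant doses reported.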
# [1] = molecular target: Neuronal acetylcholine receptor subunit alpha-7 (Rattus norvegicus) (UniProt Q05941); test: Positive allosteric modulator activity at rat alpha7 nAChR expressed in GH4C1 cells assessed as potentiation of acetylcholine response at 3 uM at -70 mV holding potential preincubated for 30 secs followed by co-application with acetylcholine by automated patch clamp assay; format: cell-based
# Neuronal acetylcholine receptor subunit alpha-7 (Rattus norvegicus), sequence (Q05941 whole entry): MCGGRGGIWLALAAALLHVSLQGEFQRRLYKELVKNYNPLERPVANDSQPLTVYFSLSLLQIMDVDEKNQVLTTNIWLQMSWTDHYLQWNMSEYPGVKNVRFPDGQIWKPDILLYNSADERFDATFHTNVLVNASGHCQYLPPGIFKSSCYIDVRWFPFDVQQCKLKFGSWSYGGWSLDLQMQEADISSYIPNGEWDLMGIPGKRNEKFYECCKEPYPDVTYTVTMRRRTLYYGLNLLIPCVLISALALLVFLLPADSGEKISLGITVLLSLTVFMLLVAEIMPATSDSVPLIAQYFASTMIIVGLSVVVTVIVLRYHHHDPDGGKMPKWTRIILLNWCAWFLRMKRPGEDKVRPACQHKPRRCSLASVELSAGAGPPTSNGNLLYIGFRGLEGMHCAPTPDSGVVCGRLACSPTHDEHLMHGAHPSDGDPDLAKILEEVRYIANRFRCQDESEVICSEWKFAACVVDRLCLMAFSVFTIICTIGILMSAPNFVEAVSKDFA
# Procedure, shortened: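 Automated planar patch clamp on stable GH4C1 (rat) cell lines expressing rat α7 nAChR; test compound at 3 μM with an EC₂₀ acetylcholine challenge; percent change in peak current versus acetylcholine alone taken as P₃.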
# [2] = molecular target: Neuronal acetylcholine receptor subunit alpha-7 (Rattus norvegicus, UniProt Q05941); test: (§1) Positive allosteric modulatory activity at rat alpha7 nAChR expressed in GH4C1 cells assessed as potentiation of acetylcholine response at -70 mV holding potential preincubated for 30 secs followed by co-application with acetylcholine by manual patch clamp assay; format: cell-based
# Neuronal acetylcholine receptor subunit alpha-7, sequence (Q05941 whole entry): as above
# Procedure, shortened: (§2)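 Conventional manual patch-clamp with a fast-application system on stable GH4C1 cells expressing rat α7 nAChR; currents evoked by acetylcholine with and without test compound; peak-current change relative to acetylcholine alone gives potentiation (P₃ at 3 μM; concentration–response for EC₅₀ and Pmax).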
# [3] = molecular target: Neuronal acetylcholine receptor subunit alpha-7 (Rattus norvegicus) (UniProt Q05941); test: as §1; format: cell-based; procedure, shortened: as §2
# [4] = molecular target: Neuronal acetylcholine receptor subunit alpha-7 (Rattus norvegicus) (UniProt Q05941); test: Positive allosteric modulatory activity at rat alpha7 nAChR expressed in GH4C1 cells assessed as potentiation of peak current at -70 mV holding potential preincubated for 30 secs followed by co-application with acetylcholine by manual patch clamp assay relative to acetylcholine-induced peak current; format: cell-based; procedure, shortened: as §2
# [5] = Stability in human liver microsomes assessed as hepatic extraction ratio at 1 uM measured for 45 mins by LC-MS/MS analysis; format: ADME, Microsome; settings: read-out: ERH
# Cytochrome P450 2C19 = Cytochrome P450 2C19 (Homo sapiens, UniProt P33261); test: Inhibition of CYP2C19 (unknown origin); format: ADME
# Cytochrome P450 2C19, sequence (P33261 whole entry): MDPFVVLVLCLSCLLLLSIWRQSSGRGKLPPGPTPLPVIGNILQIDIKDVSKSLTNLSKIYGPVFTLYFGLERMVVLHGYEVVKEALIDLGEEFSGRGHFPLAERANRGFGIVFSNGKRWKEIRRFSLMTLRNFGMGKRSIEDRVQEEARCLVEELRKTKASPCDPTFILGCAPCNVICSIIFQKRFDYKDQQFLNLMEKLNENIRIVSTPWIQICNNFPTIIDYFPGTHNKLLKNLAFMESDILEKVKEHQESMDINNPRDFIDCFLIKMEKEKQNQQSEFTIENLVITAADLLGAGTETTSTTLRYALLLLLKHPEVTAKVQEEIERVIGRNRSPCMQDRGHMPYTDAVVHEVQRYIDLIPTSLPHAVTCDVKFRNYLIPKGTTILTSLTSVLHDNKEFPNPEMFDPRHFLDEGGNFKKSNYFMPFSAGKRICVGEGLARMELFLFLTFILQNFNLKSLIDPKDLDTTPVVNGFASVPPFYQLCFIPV
# [6] = Stability in mouse liver microsomes assessed as hepatic extraction ratio at 1 uM measured for 45 mins by LC-MS/MS analysis; format: ADME, Microsome; settings: read-out: ERH
# [7] = Solubility of the compound at pH 2; format: physicochemical; settings: buffer
# Cytochrome P450 2C9 = Cytochrome P450 2C9 (Homo sapiens, UniProt P11712); test: Inhibition of CYP2C9 (unknown origin); format: ADME
# Cytochrome P450 2C9, sequence (P11712 whole entry): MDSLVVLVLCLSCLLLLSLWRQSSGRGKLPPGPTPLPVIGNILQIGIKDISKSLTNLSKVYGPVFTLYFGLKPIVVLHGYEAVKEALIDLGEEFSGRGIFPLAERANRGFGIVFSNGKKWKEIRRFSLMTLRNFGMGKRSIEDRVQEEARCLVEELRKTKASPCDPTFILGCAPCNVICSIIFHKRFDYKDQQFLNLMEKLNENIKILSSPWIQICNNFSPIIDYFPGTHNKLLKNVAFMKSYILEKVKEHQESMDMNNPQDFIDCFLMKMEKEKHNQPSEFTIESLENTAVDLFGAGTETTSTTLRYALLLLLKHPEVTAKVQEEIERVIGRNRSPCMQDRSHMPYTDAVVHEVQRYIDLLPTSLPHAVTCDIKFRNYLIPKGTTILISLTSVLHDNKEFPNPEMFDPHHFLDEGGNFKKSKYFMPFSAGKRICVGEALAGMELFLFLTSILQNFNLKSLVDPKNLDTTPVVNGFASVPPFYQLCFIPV
# [8] = Solubility of the compound at pH 6.5; format: physicochemical; settings: buffer
# [9] = molecular target: Neuronal acetylcholine receptor subunit alpha-7 (Rattus norvegicus) (UniProt Q05941); test: Agonist activity at rat alpha7 nAChR expressed in GH4C1 cells assessed as current response at 3 uM at -70 mV holding potential by manual patch clamp assay; format: cell-based
# Procedure, shortened: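 Manual patch clamp with fast application on stable GH4C1 cells expressing α7 nAChR; test compound applied without acetylcholine to look for evoked currents.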
smiles,measurement,setting,value
COc1ccc(Cl)cc1NCC1C(c2ccc(S(N)(=O)=O)cc2)C1(C)C (racemic),inhibition,Mus musculus,Active
same,Activity,[1],7900%
same,EC50,[2],0.025 µM
same,Activity,[3],Dose-dependent effect
same,Emax,[4],650%
same,"hepatic extraction ratio at 0.75 h, 1 µM",[5],0.64
same,IC50,Cytochrome P450 2C19,> 10 µM
same,"hepatic extraction ratio at 0.75 h, 1 µM",[6],0.82
same,solubility,[7],1.6 to 3.1 µg/mL
same,IC50,Cytochrome P450 2C9,> 10 µM
same,solubility,[8],> 100 µg/mL
same,inhibition,[9],inactive
